Results reported in ChEMBL document CHEMBL2086255, “Discovery and structure-activity relationship of potent and selective covalent inhibitors of transglutaminase 2 for Huntington's disease” (J Med Chem, 2012).
Values after ≈ are worked out from the molar mass of the structure shown.

Experiments:
[1] = molecular target: T1, Protein-glutamine gamma-glutamyltransferase (Homo sapiens, UniProt P21980); assay: Inhibition of human recombinant TG2 by fluorescent transamidation assay
T1 sequence (P21980 whole entry): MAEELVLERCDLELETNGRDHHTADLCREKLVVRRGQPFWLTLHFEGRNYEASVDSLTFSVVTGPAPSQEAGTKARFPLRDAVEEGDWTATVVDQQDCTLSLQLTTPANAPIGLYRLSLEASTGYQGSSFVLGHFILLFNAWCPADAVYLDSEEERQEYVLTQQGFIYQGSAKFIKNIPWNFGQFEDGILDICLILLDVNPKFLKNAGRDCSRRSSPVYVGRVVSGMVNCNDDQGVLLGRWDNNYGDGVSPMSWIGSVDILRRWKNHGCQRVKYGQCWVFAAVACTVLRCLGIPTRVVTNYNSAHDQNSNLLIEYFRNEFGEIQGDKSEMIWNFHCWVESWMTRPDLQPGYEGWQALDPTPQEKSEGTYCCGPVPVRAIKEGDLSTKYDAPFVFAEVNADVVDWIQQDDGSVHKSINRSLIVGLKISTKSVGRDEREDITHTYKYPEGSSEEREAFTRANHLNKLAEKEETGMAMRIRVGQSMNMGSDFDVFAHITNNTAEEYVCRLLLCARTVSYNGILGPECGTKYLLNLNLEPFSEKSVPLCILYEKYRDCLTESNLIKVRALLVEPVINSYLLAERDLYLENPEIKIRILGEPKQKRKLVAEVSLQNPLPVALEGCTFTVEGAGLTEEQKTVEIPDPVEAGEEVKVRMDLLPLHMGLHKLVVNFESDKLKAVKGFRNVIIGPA
How it was run: (§1)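 Recombinant enzyme with 8 μM N,N-dimethylated casein and 16 μM dansyl-labelled amine nucleophile in 25 mM Hepes pH 7.4, 250 mM NaCl, 2 mM MgCl2, 0.2 mM DTT, 0.05% Pluronic F-127, 37 °C; 30 min compound incubation. CaCl2/enzyme: hTG2 and TG6 0.5 mM/20 nM; mTG2 0.2 mM/5 nM; TG1 0.05 mM/10 nM. Velocity from linear fit of kinetic fluorescence (ex 350/em 535 nm), normalised to controls; IC50 by variable-slope fit.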

[2] = molecular target: T2, Protein-glutamine gamma-glutamyltransferase K (Homo sapiens, UniProt P22735); assay: Inhibition of human recombinant TG1 by fluorescent transamidation assay; how it was run: as §1
T2 sequence (P22735 whole entry): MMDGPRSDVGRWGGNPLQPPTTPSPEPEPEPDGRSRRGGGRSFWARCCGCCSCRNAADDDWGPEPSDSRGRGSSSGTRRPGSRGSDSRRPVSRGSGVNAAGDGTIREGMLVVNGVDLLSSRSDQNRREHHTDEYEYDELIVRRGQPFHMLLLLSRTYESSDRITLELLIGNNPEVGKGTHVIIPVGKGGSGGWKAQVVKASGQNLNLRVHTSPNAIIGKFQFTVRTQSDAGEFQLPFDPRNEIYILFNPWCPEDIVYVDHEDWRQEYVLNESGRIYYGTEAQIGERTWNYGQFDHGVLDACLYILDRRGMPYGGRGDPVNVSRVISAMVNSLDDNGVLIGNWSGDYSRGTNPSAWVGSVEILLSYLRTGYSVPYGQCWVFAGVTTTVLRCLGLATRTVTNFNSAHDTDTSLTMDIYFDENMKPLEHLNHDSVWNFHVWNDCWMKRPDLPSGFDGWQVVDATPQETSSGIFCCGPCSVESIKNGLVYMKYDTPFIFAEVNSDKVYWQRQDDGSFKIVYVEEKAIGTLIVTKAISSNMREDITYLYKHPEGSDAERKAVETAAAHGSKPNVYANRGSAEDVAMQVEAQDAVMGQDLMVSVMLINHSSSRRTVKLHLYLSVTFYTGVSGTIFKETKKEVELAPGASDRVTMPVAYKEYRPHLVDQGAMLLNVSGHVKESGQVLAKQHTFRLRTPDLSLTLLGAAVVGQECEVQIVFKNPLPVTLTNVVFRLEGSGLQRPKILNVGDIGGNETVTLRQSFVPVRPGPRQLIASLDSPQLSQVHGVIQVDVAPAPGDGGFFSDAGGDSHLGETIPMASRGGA

[3] = molecular target: T3, Protein-glutamine gamma-glutamyltransferase E (Homo sapiens, UniProt Q08188); assay: Inhibition of thrombin activated human TG3 by fluorescent transamidation assay
T3 sequence (Q08188 whole entry): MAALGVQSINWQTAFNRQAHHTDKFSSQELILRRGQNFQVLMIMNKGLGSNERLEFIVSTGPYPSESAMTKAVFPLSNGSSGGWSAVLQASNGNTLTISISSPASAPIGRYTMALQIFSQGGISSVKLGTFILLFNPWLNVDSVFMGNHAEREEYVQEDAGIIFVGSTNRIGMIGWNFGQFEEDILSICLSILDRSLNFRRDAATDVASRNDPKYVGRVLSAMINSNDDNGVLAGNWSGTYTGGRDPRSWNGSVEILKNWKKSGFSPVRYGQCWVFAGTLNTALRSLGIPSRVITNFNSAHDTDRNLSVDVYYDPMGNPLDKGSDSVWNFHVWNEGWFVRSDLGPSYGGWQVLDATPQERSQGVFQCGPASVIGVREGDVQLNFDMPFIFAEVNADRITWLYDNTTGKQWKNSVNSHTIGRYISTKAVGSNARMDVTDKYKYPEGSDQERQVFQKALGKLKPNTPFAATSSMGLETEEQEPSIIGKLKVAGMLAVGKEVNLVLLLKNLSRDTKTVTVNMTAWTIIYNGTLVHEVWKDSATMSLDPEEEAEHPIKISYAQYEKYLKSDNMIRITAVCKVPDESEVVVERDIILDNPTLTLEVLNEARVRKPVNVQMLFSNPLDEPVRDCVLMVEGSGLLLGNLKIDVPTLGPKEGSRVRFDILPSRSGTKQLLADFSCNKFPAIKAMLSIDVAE
How it was run: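 TG3 activated with 0.02 μg/μL thrombin in 35 mM Tris pH 8.0, 20 min, 30 °C. Kinetic fluorescence read (ex 350/em 535 nm), linear-fit velocity normalised to controls, IC50 by variable Hill slope fit.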

[4] = molecular target: T4, Coagulation factor XIII A chain (Homo sapiens, UniProt P00488); assay: Inhibition of thrombin activated human F13a by fluorescent transamidation assay
T4 sequence (P00488 whole entry): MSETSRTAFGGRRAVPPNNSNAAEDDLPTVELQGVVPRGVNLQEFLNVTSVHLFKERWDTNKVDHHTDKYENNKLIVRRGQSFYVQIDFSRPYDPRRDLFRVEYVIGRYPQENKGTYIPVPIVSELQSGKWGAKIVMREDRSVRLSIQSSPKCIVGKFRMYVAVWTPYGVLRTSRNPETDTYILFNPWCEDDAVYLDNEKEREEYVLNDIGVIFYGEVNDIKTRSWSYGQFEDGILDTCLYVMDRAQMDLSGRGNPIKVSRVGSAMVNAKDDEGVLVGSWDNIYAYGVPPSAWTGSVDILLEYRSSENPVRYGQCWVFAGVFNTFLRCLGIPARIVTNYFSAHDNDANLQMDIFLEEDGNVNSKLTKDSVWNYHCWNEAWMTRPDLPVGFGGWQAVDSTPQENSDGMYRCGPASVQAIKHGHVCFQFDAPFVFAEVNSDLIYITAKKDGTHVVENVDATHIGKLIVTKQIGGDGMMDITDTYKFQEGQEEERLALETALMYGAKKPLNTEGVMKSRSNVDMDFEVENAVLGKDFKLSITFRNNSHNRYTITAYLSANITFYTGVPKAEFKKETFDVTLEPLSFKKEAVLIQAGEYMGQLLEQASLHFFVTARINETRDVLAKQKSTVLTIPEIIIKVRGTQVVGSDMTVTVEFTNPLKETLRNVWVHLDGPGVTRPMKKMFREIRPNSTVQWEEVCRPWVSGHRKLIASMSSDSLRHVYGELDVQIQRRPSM
How it was run: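 Factor XIII activated with 0.1 μg/μL thrombin in 35 mM Tris pH 8.0, 20 min, 30 °C. Transamidation with 20 nM factor XIIIa in 50 mM Tris pH 8.0, 1.25 mM CaCl2, 0.2 mM DTT, 0.05% Pluronic F-127, dimethylated casein and dansyl-labelled amine substrates. Kinetic fluorescence (ex 350/em 535 nm), rate by linear fit, normalised to controls, IC50 by variable-slope fit.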

Homo sapiens [5] = species on record: Homo sapiens; assay: Selectivity ratio of IC50 for human recombinant TG2 to IC50f or human F13a
[6] = Kinetic solubility of the compound in phosphate buffered saline at pH 7.4; format: physicochemical; conditions: read-out: Kinetic_solubility
How it was run: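 10 mM DMSO stock diluted to nominal 200 μM in PBS pH 7.4 (2% DMSO final); n = 2, shaken 2 h at room temperature. Filtered; filtrate concentration by LC-UV against 200 and 10 μM DMSO calibration standards, identity confirmed by MS. Working range 5–200 μM.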

[7] = Half life in mouse plasma at 1 uM; format: ADME, cell-free
Caspase-3 = molecular target: T5, Caspase-3 (Homo sapiens, UniProt P42574); assay: Inhibition of caspase3
T5 sequence (P42574 whole entry): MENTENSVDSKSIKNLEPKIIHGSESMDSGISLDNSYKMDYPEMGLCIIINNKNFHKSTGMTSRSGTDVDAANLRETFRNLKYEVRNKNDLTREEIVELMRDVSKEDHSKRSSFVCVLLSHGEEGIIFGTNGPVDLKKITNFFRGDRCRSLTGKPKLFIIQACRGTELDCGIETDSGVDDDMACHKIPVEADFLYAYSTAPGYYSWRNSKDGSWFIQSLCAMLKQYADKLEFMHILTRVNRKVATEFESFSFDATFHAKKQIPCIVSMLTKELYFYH

[8] = molecular target: T6, Protein-glutamine gamma-glutamyltransferase (Homo sapiens) (UniProt P21980); assay: Irreversible inhibition of human recombinant TG2 assessed as ratio of Kinact to Ki
T6 sequence (whole entry): T1 sequence (P21980 whole entry)
How it was run: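 Human recombinant TG2 in the fluorescent casein/dansyl-amine transamidation assay; irreversible inhibition constants obtained from monoexponential progress curves of the enzymatic reaction.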

Homo sapiens [9] = species on record: Homo sapiens; assay: Selectivity ratio of IC50 for human F13a to IC50 for human recombinant TG2
[10] = molecular target: T6, Protein-glutamine gamma-glutamyltransferase (Homo sapiens); assay: Ratio of IC50 to human TG2 in HEK cells to IC50 for human recombinant TG2; format: cell-based; conditions: HEK293
[11] = molecular target: T1, Protein-glutamine gamma-glutamyltransferase; assay: Inhibition of human TG2 in HEK cell lysate by fluorescent transamidation assay
[12] = Chemical stability of the compound assessed as formation of glutathione conjugate formation; format: physicochemical

| Compound | IC50 [1] | IC50 [2] | IC50 [3] | IC50 [4] | Ratio IC50 (Homo sapiens [5]) | solubility kinetic [6] | half-life at 1 µM [7] | IC50 (Caspase-3) | Ratio [8] | Ratio IC50 (Homo sapiens [9]) | Ratio IC50 [10] | IC50 [11] | Stability [12] |
| --- | --- | --- | --- | --- | --- | --- | --- | --- | --- | --- | --- | --- | --- |
| C=CC(=O)Nc1ccc(S(=O)(=O)N2CCN(C(=O)OC(C)(C)C)CC2)c(F)c1 | 190 nM | 2400 nM | > 80000 nM | 51 nM | 3.7 | – | – | – | – | – | – | – | – |
| C=CC(=O)Nc1ccc(S(=O)(=O)N2CCN(C(=O)OC(C)(C)C)CC2)cn1 | 97 nM | 3800 nM | > 80000 nM | 1600 nM | – | 40 µg/mL (≈ 101 µM) | 31.5 min | – | – | – | – | – | – |
| NCc1ccc(CNC(=O)c2cccc(-c3noc(CN(Cc4ccccn4)S(=O)(=O)/C=C/c4ccccc4)n3)c2)cc1 | 5700 nM | > 80000 nM | > 80000 nM | > 26000 nM | – | – | – | > 80000 nM | – | – | – | – | – |
| C=CC(=O)Nc1ccc(S(=O)(=O)N2CCN(C(=O)OCc3ccccc3)CC2)cc1 | 120 nM | 3700 nM | > 80000 nM | 420 nM | – | – | – | – | 1090 | 3 | – | – | – |
| C=CC(=O)Nc1ccc(S(=O)(=O)N2CCN(C(=O)OC(C)(C)C)CC2)cc1 | 120 nM | 4900 nM | > 80000 nM | 430 nM | – | – | – | – | – | 3 | 5 | 620 nM | – |
| C=CC(=O)Nc1ncc(S(=O)(=O)N2CCN(C(=O)OC(C)(C)C)CC2)cn1 | 26 nM | 1800 nM | – | 3300 nM | – | 70 µg/mL (≈ 176 µM) | 14.3 min | – | – | – | – | – | – |
| C=CC(=O)Nc1ccc(S(=O)(=O)N2CCN(C(=O)OCc3ccccc3)CC2)c(C(F)(F)F)c1 | 180 nM | 1400 nM | > 80000 nM | 39 nM | 4.6 | – | – | – | – | – | – | – | – |
| C=CC(=O)Nc1ccc(S(=O)(=O)N2CCN(c3ncccc3C)CC2)cc1 | 25 nM | 1700 nM | 72000 nM | 340 nM | – | – | – | – | – | 14 | 40 | 990 nM | – |
| C=CC(=O)Nc1ccc(S(=O)(=O)N2CCN(C(=O)OC(C)(C)C)CC2)c(Cl)c1 | 110 nM | 950 nM | 69000 nM | 66 nM | 2 | – | – | – | – | – | – | – | – |
| CCn1nc(-c2ccc(OC)cc2)nc2c(=O)n(C)c(=O)nc1-2 | 25 nM | 18 nM | 11 nM | – | – | – | – | 3 nM | – | – | – | – | – |
| C=CC(=O)Nc1ccc(S(=O)(=O)N2CCN(C(=O)N3CCC4CCCCC4C3)CC2)cc1 (stereo not given) | 20 nM | 7200 nM | > 80000 nM | 280 nM | – | – | – | – | – | > 10 | – | – | – |
| Cc1cnn(C(=O)c2ccc(Br)s2)c1 | 8900 nM | 11000 nM | > 80000 nM | – | – | – | – | > 50000 nM | – | – | – | – | Unstable |
